Consider 9 compounds from PMC3797290 (Experimental and Therapeutic Medicine, 2013).

The test system of one experiment is E. coli ATCC 25922. Put plainly: Interaction study, checkerboard titration. It counts as cell-based, Escherichia coli. The settings on record: antibiotic in combination with RNL (ranalexin).
The test system of another experiment is P. aeruginosa 8–97. Put plainly: Interaction study, checkerboard titration. It counts as cell-based, Pseudomonas aeruginosa. The settings on record: antibiotic in combination with RNL (ranalexin).
The test system of another experiment is E. coli 31–97. Put plainly: Interaction study, checkerboard titration. It counts as cell-based, Escherichia coli.
Another experiment has as its system E. coli 7–98. Put plainly: Interaction study, checkerboard titration. In kind it is cell-based, Escherichia coli.
A further experiment deals with MS S. aureus 21–99. Put plainly: Interaction study, checkerboard titration. Conditions: antibiotic in combination with RNL (ranalexin). In kind it is cell-based, Staphylococcus aureus.
In another experiment the test system is MS S. aureus 14–99. Put plainly: Interaction study, checkerboard titration. Conditions: antibiotic in combination with RNL (ranalexin). In kind it is cell-based, Staphylococcus aureus. The essentials: (§1)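 Checkerboard titration of peptide plus clinical antibiotic against representative clinical MS S. aureus isolates in polypropylene microtiter plates. […] Mueller-Hinton broth, inoculum 5×10^5 cfu/ml, 18 h at 35°C in air. MIC is the lowest concentration inhibiting visible growth. FIC index = A/MICA + B/MICB; synergy ≤0.5.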

A further experiment has as its system MS S. aureus 15–99. Put plainly: Interaction study, checkerboard titration. Conditions: antibiotic in combination with RNL (ranalexin). In kind it is cell-based, Staphylococcus aureus. The essentials: as §1
Another experiment concerns MS S. aureus 56–96. Put plainly: Interaction study, checkerboard titration. The settings on record: antibiotic in combination with RNL (ranalexin). In kind it is cell-based, Staphylococcus aureus.
In a further experiment the test system is P. aeruginosa. Conditions: at 2 mg/l, in vitro, cited from earlier work; for effect on P. aeruginosa at 48 h: incubation continued for 48 h.
[1] abbreviates: antibiotic in combination with MG II (magainin II).
Where [2] appears, read: antibiotic in combination with RNL (ranalexin).

As for `CCN1CCN(C(=O)N[C@@H](C(=O)N[C@@H]2C(=O)N3[C@@H]2SC(C)(C)[C@@H]3C(=O)O)c2ccccc2)C(=O)C1=O` [PIP, piperacillin], the FIC index amounted to 0.750 in the experiment on E. coli ATCC 25922; 1.000 in the experiment with P. aeruginosa 8–97; 0.312 with E. coli 31–97 (setting [1]); 1.250 with E. coli 31–97 (setting [2]); 0.250 with E. coli 7–98 (setting [1]); 1.000 with E. coli 7–98 (setting [2]).
Take `C[C@H]1c2cccc(O)c2C(=O)C2=C(O)[C@]3(O)C(=O)C(C(N)=O)=C(O)[C@@H](N(C)C)[C@@H]3[C@@H](O)[C@@H]21` [D, doxycycline]: the FIC index in the experiment with MS S. aureus 21–99 turned out to be 0.187; in the experiment with MS S. aureus 14–99, 0.312; with E. coli ATCC 25922 it was 0.312; in the experiment on P. aeruginosa 8–97 it was 0.312; with E. coli 31–97 (setting [1]), 1.250; in the experiment on E. coli 31–97 (setting [2]), 0.375. Besides, the FIC index was determined as 0.250 in the experiment on MS S. aureus 15–99, 0.312 in the experiment with MS S. aureus 56–96, 2.000 with E. coli 7–98 (setting [1]) and 0.312 in the experiment on E. coli 7–98 (setting [2]).
For `C[C@@H](O)[C@H]1C(=O)N2C(C(=O)O)=C(S[C@@H]3CN[C@H](C(=O)N(C)C)C3)[C@H](C)[C@H]12` [MEM, meropenem], the FIC index in the experiment on MS S. aureus 21–99 is 1.500; with MS S. aureus 14–99, 1.250; with E. coli ATCC 25922, 0.750; in the experiment with P. aeruginosa 8–97 it was 1.000; with E. coli 31–97 (setting [1]) it was 0.375; in the experiment with E. coli 31–97 (setting [2]), 1.000. The FIC index with MS S. aureus 15–99 came to 1.500; in the experiment on MS S. aureus 56–96, 1.250; in the experiment on E. coli 7–98 (setting [1]) it was 0.375; with E. coli 7–98 (setting [2]), 1.500.
As to polymyxin E [POL-E], the FIC index in the experiment on E. coli ATCC 25922 was determined as 0.187; with P. aeruginosa 8–97, 0.250; in the experiment with E. coli 31–97 (setting [1]) it was 1.500; with E. coli 31–97 (setting [2]) it was 0.250; in the experiment with E. coli 7–98 (setting [2]), 0.312.
As to `CC(C)(O/N=C(\C(=O)N[C@@H]1C(=O)N2C(C(=O)[O-])=C(C[n+]3ccccc3)CS[C@H]12)c1csc(N)n1)C(=O)O` [CAZ, ceftazidime], the FIC index is listed as 1.500 in the experiment on P. aeruginosa 8–97, 0.187 with E. coli 31–97 (setting [1]) and 0.312 in the experiment with E. coli 7–98 (setting [1]).
Regarding `CC[C@H]1OC(=O)[C@H](C)[C@@H](O[C@H]2C[C@@](C)(OC)[C@@H](O)[C@H](C)O2)[C@H](C)[C@@H](O[C@@H]2O[C@H](C)C[C@H](N(C)C)[C@H]2O)[C@](C)(OC)C[C@@H](C)C(=O)[C@H](C)[C@@H](O)[C@]1(C)O` [CLR, clarithromycin], the FIC index amounted to 0.250 with MS S. aureus 21–99; 0.250 in the experiment on MS S. aureus 14–99; 0.375 in the experiment with E. coli ATCC 25922; 0.375 in the experiment on P. aeruginosa 8–97; 1.500 with E. coli 31–97 (setting [1]); 0.312 in the experiment on E. coli 31–97 (setting [2]). Also, the FIC index in the experiment with MS S. aureus 15–99 came to 0.187; with MS S. aureus 56–96 it was 0.312; with E. coli 7–98 (setting [1]) it was 1.500; in the experiment with E. coli 7–98 (setting [2]) it was 0.312. In the experiment on P. aeruginosa, the “effect on P. aeruginosa cell growth at 24 h” value was “no effect on cell growth”. For the same compound, in the experiment with P. aeruginosa, the “effect on P. aeruginosa at 48 h” value was “bactericidal”.
As to `CO/N=C(\C(=O)N[C@@H]1C(=O)N2C(C(=O)O)=C(CSc3nc(=O)c(=O)[nH]n3C)CS[C@H]12)c1csc(N)n1` [CRO, ceftriaxone], the FIC index is listed as 1.500 in the experiment on MS S. aureus 21–99; 1.000 in the experiment with MS S. aureus 14–99; 1.000 in the experiment on E. coli ATCC 25922; 0.750 in the experiment with P. aeruginosa 8–97; 0.312 in the experiment with E. coli 31–97 (setting [1]); 1.250 with E. coli 31–97 (setting [2]). Moreover, the FIC index came out at 1.250 with MS S. aureus 15–99, 1.500 in the experiment on MS S. aureus 56–96, 0.250 with E. coli 7–98 (setting [1]) and 1.250 with E. coli 7–98 (setting [2]).
Consider amoxicillin-clavulanate [AMC], for which the FIC index with MS S. aureus 14–99 was 1.000; in the experiment with E. coli ATCC 25922 it was 1.500; in the experiment on P. aeruginosa 8–97 it was 1.000; in the experiment on E. coli 31–97 (setting [1]), 0.312; in the experiment on MS S. aureus 15–99 it was 1.500; in the experiment with E. coli 7–98 (setting [1]), 0.187. For the same compound, the FIC index in the experiment with E. coli 7–98 (setting [2]) is 1.000.
With `CC[C@H]1OC(=O)[C@H](C)[C@@H](O[C@H]2C[C@@](C)(OC)[C@@H](O)[C@H](C)O2)[C@H](C)[C@@H](O[C@@H]2O[C@H](C)C[C@H](N(C)C)[C@H]2O)[C@](C)(O)C[C@@H](C)C(=O)[C@H](C)[C@@H](O)[C@]1(C)O` [erythromycin], in the experiment with P. aeruginosa, the “effect on P. aeruginosa cell growth at 24 h” value was “no effect on cell growth” and the “effect on P. aeruginosa at 48 h” value was “bactericidal”.
